The text below walks through data of PMC2778733 (Journal of the American Chemical Society, 2008).

Read-outs that look alike come from different tables or passages of the source.

Data set [1] concerns the target T1, Siderocalin (Scn) (Homo sapiens, UniProt P80188). To be noted: cited from earlier work.
Data set [2] addresses T1, Siderocalin (Scn). Briefly: Fluorescence quenching binding assay of Scn. To be noted: for Kd: 100 nM Scn, TBS pH 7.4, 5% DMSO. The method, boiled down:
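Recombinant Scn, 100 nM in TBS pH 7.4 with 32 μg/mL ubiquitin and 5% DMSO, was titrated with 2–10 equivalents of substrate. Tryptophan quenching was read at excitation 281 nm and emission 340 nm, corrected for dilution. Metal complexes were formed in situ from a DMSO ligand stock plus 1 eq. metal salt, equilibrated 1 h, and used as a 6 μM working solution. Apo ligands were prepared without metal. Kd came from a one-site nonlinear least-squares fit.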

The conditions of data set [3]: [L] = 10 μmol L^−1, [Fe^III] = 1 μmol L^−1; cited from earlier work.

T1 sequence (P80188 21-198): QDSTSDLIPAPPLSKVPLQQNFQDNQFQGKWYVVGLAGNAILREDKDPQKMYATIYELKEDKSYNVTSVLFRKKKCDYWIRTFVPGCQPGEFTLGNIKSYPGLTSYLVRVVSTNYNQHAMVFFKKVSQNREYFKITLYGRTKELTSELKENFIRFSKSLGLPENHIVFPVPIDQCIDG

Turning to `O=C1CCC(=O)N(O)CCC(O)CNC(=O)CCC(=O)N(O)CCC(O)CN1` (centres unmarked) [alcaligin], the “Binding by Scn in words” value at Siderocalin (Scn) [1] (natural siderophores) is reported as “not bound”.

Broadly, the Kd is the concentration at which binding is half-saturated. As to `Cn1ccc(C(=O)NCCN(CCNC(=O)c2ccn(C)c(=O)c2O)CCNC(=O)c2ccn(C)c(=O)c2O)c(O)c1=O` [tren(Me-3,2-HOPO)3], the Kd at Siderocalin (Scn) [2] (Fe^III complex) is greater than 600 nM.

Take `O=C(CC(O)(CC(=O)NCCCCNCCCNC(=O)c1ccc(O)c(O)c1)C(=O)O)NCCCCNCCCNC(=O)c1ccc(O)c(O)c1` [petrobactin]: the “Binding by Scn in words” value on Siderocalin (Scn) [1] is listed as “not bound”.

In the case of `O=C(NCCN(CCNC(=O)c1cccc(=O)n1O)CCNC(=O)c1cccc(=O)n1O)c1cccc(=O)n1O` [tren(1,2-HOPO)3], the Kd on Siderocalin (Scn) [2] (Fe^III complex) was greater than 600 nM; on Siderocalin (Scn) [2] (V^IV complex), 300 ± 30 nM; at Siderocalin (Scn) [2] (no metal (apo ligand)), 250 ± 30 nM. Further, at Siderocalin (Scn) [2] (apo ligand, pH 7.4), the “Scn affinity in words” value is given as “micromolar affinity range”.

Regarding `O=C(NCCN(CCNC(=O)c1cccc(O)c1O)CCNC(=O)c1cccc(=O)n1O)c1cccc(O)c1O` [trenCAM2(1,2-HOPO), tren(CAM)2(1,2-HOPO)], the Kd at Siderocalin (Scn) [2] (Fe^III complex) is 0.8 ± 0.3 nM; on Siderocalin (Scn) [2] (V^IV complex), 40 ± 9 nM; at Siderocalin (Scn) [2] (no metal (apo ligand)) it was 1.4 ± 0.3 nM.

In the case of `C[C@H]1OC(=O)[C@@H](NC(=O)CNC(=O)c2cccc(O)c2O)[C@@H](C)OC(=O)[C@@H](NC(=O)CNC(=O)c2cccc(O)c2O)[C@@H](C)OC(=O)[C@H]1NC(=O)CNC(=O)c1cccc(O)c1O` [bacillibactin], the “Binding by Scn in words” value on Siderocalin (Scn) [1] (apo siderophore) is listed as “bound with high affinity”; on Siderocalin (Scn) [1] (natural siderophores), “sequestered”.

As for `Cn1ccc(C(=O)NCCN(CCNC(=O)c2cccc(O)c2O)CCNC(=O)c2cccc(O)c2O)c(O)c1=O` [trenCAM2(Me-3,2-HOPO), tren(CAM)2(Me-3,2-HOPO)], binding at Siderocalin (Scn) [2] (Fe^III complex) was put at a Kd of 120 ± 10 nM.

`O=C(N[C@H]1COC(=O)[C@@H](NC(=O)c2cccc(O)c2O)COC(=O)[C@@H](NC(=O)c2cccc(O)c2O)COC1=O)c1cccc(O)c1O` [enterobactin]: the “Binding by Scn in words” value on Siderocalin (Scn) [1] (apo siderophore) was “bound with high affinity”; at Siderocalin (Scn) [1] (natural siderophores), “sequestered”. Besides, the “pM value (pM = -log[Fe^III])” value in data set [3] was 35.3.

Regarding `Cn1ccc(C(=O)NCCN(CCNC(=O)c2cccc(O)c2O)CCNC(=O)c2ccn(C)c(=O)c2O)c(O)c1=O` [trenCAM(Me-3,2-HOPO)2, tren(CAM)(Me-3,2-HOPO)2], the affinity at Siderocalin (Scn) [2] (Fe^III complex), expressed as Kd, was 150 ± 20 nM.

`O=C(NCCN(CCNC(=O)c1cccc(=O)n1O)CCNC(=O)c1cccc(=O)n1O)c1cccc(O)c1O` [trenCAM(1,2-HOPO)2, tren(CAM)(1,2-HOPO)2]: the Kd on Siderocalin (Scn) [2] (Fe^III complex) turned out to be 43 ± 2 nM; at Siderocalin (Scn) [2] (V^IV complex), 220 ± 70 nM; on Siderocalin (Scn) [2] (no metal (apo ligand)), 140 ± 10 nM.

`O=C(NCCN(CCNC(=O)c1cccc(O)c1O)CCNC(=O)c1cccc(O)c1O)c1cccc(O)c1O` [trenCAM3, tren(CAM)3]: the equilibrium dissociation constant (Kd) at Siderocalin (Scn) [1] (Fe^III complex) is 0.3 ± 0.1 nM; at Siderocalin (Scn) [2] (V^IV complex), 1.3 ± 0.3 nM; at Siderocalin (Scn) [2] (no metal (apo ligand)), 1.2 ± 0.2 nM.

For `O=C(N[C@H]1COC(=O)[C@@H](NC(=O)c2cc([C@@H]3O[C@H](CO)[C@@H](O)[C@H](O)[C@H]3O)cc(O)c2O)COC(=O)[C@@H](NC(=O)c2cc([C@@H]3O[C@H](CO)[C@@H](O)[C@H](O)[C@H]3O)cc(O)c2O)COC1=O)c1cccc(O)c1O` [salmochelin-S4], the “Binding by Scn in words” value at Siderocalin (Scn) [1] (natural siderophores) is “not bound”.

In the case of `CC(=O)N(O)CCCCCNC(=O)CCC(=O)N(O)CCCCCNC(=O)CCC(=O)N(O)CCCCCN` [desferrioxamine B], the “pM value (pM = -log[Fe^III])” value in data set [3] is 26.6.

Take `CC(=O)N(O)CCCC[C@H](NC(=O)CC(O)(CC(=O)N[C@@H](CCCCN(O)C(C)=O)C(=O)O)C(=O)O)C(=O)O` [aerobactin]: the “Binding by Scn in words” value on Siderocalin (Scn) [1] (natural siderophores) is “not bound”.
